# Measurements from ChEMBL document CHEMBL3297654, “Synthesis, antimicrobial and cytotoxic activities, and structure-activity relationships of gypsogenin derivatives against human cancer cells” (Eur J Med Chem, 2014).
# Activity calls are given as the source filed them. The rule behind the calls is not given here.
# Columns and labels:
# [1] = tested on: Bacillus subtilis; test: Antimicrobial activity against Bacillus subtilis ATCC 6633 assessed as zone of inhibition at 30 uL for 24 hrs at 30 degC by disk diffusion test; format: functional
# In short: (§1)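 Agar well diffusion on Mueller Hinton agar seeded with 0.1 mL broth culture (18–24 h), adjusted to 0.5 McFarland (about 1×10^8 bacteria or 1×10^6 yeast cells/mL). A 6 mm well is filled with 30 µL of compound from a fresh 1000 µg/mL DMSO stock. Plates are held at 30 °C for 24 h and inhibition zone diameter is read in mm.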
# [2] = tested on: Bacillus subtilis; test: Antimicrobial activity against Bacillus subtilis ATCC 6633 for 24 hrs by microdillution method; format: functional
# In short: (§2)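 Broth microdilution. Compound is dissolved in DMSO (2 mg/mL) and diluted in Mueller Hinton broth as two-fold serial dilutions from 256 to 0.125 µg/mL. Bacteria are pre-grown in nutrient broth at 30 °C, and the final inoculum is about 10^6 cfu/mL. Tests are incubated 37 °C for 24 h. MIC is the lowest concentration giving complete inhibition. Streptomycin is the positive control.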
# [3] = tested on: HL-60; test: Induction of apoptosis in human HL60 cells at 20 uM after 48 hrs by Hoechst 33258/propidium iodide staining based phase contrast microscopic analysis; format: functional
# In short: (§3)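 Cells in 48-well plates treated with 0.5, 10, 20 or 40 µM for 24 and 48 h. Values are read at 48 h, 20 µM for test agents and 0.5 µM for controls. Staining is Hoechst 33258/propidium iodide double staining with fluorescence microscopy. Blue nuclei are viable or early-to-mid apoptotic, and pink nuclei are late apoptotic or necrotic. Apoptosis and necrosis are scored from chromatin condensation as % of cells. Cells are grown at 37 °C in 5% CO2 in RPMI, DMEM or McCoy's 5A with 10–15% heat-inactivated FCS.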
# [4] = tested on: Staphylococcus aureus; test: Antimicrobial activity against Staphylococcus aureus ATCC 25923 assessed as zone of inhibition at 30 uL for 24 hrs at 37 degC by disk diffusion test; format: functional, organism-based
# In short: (§4)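 Compound (30 µL of a fresh 1000 µg/mL DMSO stock) goes into a 6 mm well cut in Mueller Hinton agar inoculated with 0.1 mL broth culture adjusted to 0.5 McFarland (about 1×10^8 cells/mL). Plates are incubated 24 h at 37 °C, then zone of inhibition diameter is measured in mm.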
# [5] = tested on: MCF7; test: Induction of apoptosis in human MCF7 cells at 20 uM after 48 hrs by Hoechst 33258/propidium iodide staining based phase contrast microscopic analysis; format: functional; in short: as §3
# [6] = tested on: HeLa; test: Antiproliferative activity against human HeLa cells after 24 and 72 hrs by MTT assay; format: functional, cell-based
# In short: (§5)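 ATCC human cell lines are kept in RPMI, DMEM or McCoy's 5A with 10–15% heat-inactivated FCS at 37 °C and 5% CO2. They are seeded at 1×10^4–1×10^5 cells/mL in 48-well plates and exposed to 0.5, 10, 20 or 40 µM. Viability is read by MTT (590 nm) at 24 and 72 h. Growth is expressed relative to untreated cells and IC50 is fitted, in triplicate.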
# [7] = tested on: MCF7; test: Antiproliferative activity against human MCF7 cells after 24 and 72 hrs by MTT assay; format: functional, cell-based; in short: as §5
# [8] = tested on: Proteus vulgaris; test: Antimicrobial activity against Proteus vulgaris ATCC 33420 assessed as zone of inhibition at 30 uL for 24 hrs at 37 degC by disk diffusion test; format: functional, organism-based; in short: as §4
# [9] = tested on: Pseudomonas aeruginosa; test: Antimicrobial activity against Pseudomonas aeruginosa ATCC 35032 assessed as zone of inhibition at 30 uL for 24 hrs at 37 degC by disk diffusion test; format: functional, organism-based; in short: as §4
# [10] = tested on: Staphylococcus epidermidis; test: Antimicrobial activity against Staphylococcus epidermidis ATCC 12228 assessed as zone of inhibition at 30 uL for 24 hrs at 37 degC by disk diffusion test; format: functional, organism-based; in short: as §4
# [11] = tested on: HeLa; test: Induction of necrosis in human HeLa cells at 20 uM after 48 hrs by Hoechst 33258/propidium iodide staining based phase contrast microscopic analysis; format: functional; in short: as §3
# [12] = tested on: Caco-2; test: Antiproliferative activity against human Caco2 cells after 24 and 72 hrs by MTT assay; format: functional, cell-based; in short: as §5
# [13] = tested on: HeLa; test: Induction of apoptosis in human HeLa cells at 20 uM after 48 hrs by Hoechst 33258/propidium iodide staining based phase contrast microscopic analysis; format: functional; in short: as §3
# [14] = tested on: Saccharomyces cerevisiae; test: Antimicrobial activity against Saccharomyces cerevisiae ATCC 9763 assessed as zone of inhibition at 30 uL for 24 hrs at 30 degC by disk diffusion test; format: functional, organism-based; in short: as §1
# [15] = tested on: Cyberlindnera jadinii; test: Antimicrobial activity against Candida utilis ATCC 9950 assessed as zone of inhibition at 30 uL for 24 hrs at 30 degC by disk diffusion test; format: functional, organism-based; in short: as §1
# [16] = tested on: Candida albicans; test: Antimicrobial activity against Candida albicans ATCC 10231 assessed as zone of inhibition at 30 uL for 24 hrs at 30 degC by disk diffusion test; format: functional, organism-based; in short: as §1
# [17] = tested on: Caco-2; test: Induction of necrosis in human Caco2 cells at 20 uM after 48 hrs by Hoechst 33258/propidium iodide staining based phase contrast microscopic analysis; format: functional; in short: as §3
# [18] = tested on: Caco-2; test: Induction of apoptosis in human Caco2 cells at 20 uM after 48 hrs by Hoechst 33258/propidium iodide staining based phase contrast microscopic analysis; format: functional; in short: as §3
# [19] = tested on: HT-29; test: Induction of necrosis in human HT-29 cells at 20 uM after 48 hrs by Hoechst 33258/propidium iodide staining based phase contrast microscopic analysis; format: functional; in short: as §3
# [20] = tested on: HT-29; test: Antiproliferative activity against human HT-29 cells after 24 and 72 hrs by MTT assay; format: functional, cell-based; in short: as §5
# [21] = tested on: SAOS-2; test: Induction of apoptosis in human Saos2 cells at 20 uM after 48 hrs by Hoechst 33258/propidium iodide staining based phase contrast microscopic analysis; format: functional; in short: as §3
# [22] = tested on: Candida tropicalis; test: Antimicrobial activity against Candida tropicalis assessed as zone of inhibition at 30 uL for 24 hrs at 30 degC by disk diffusion test; format: functional, organism-based; in short: as §1
# [23] = tested on: Salmonella typhimurium; test: Antimicrobial activity against Salmonella typhimurium ATCC 14028 assessed as zone of inhibition at 30 uL for 24 hrs at 37 degC by disk diffusion test; format: functional, organism-based; conditions: Salmonella enterica subsp. enterica serovar Typhimurium; in short: as §4
# [24] = tested on: MCF7; test: Induction of necrosis in human MCF7 cells at 20 uM after 48 hrs by Hoechst 33258/propidium iodide staining based phase contrast microscopic analysis; format: functional; in short: as §3
# [25] = tested on: Nakaseomyces glabratus; test: Antimicrobial activity against Candida glabrata assessed as zone of inhibition at 30 uL for 24 hrs at 30 degC by disk diffusion test; format: functional, organism-based; in short: as §1
# [26] = tested on: Enterococcus faecalis; test: Antimicrobial activity against Enterococcus faecalis ATCC 29212 assessed as zone of inhibition at 30 uL for 24 hrs at 37 degC by disk diffusion test; format: functional, organism-based; in short: as §4
# [27] = tested on: SAOS-2; test: Induction of necrosis in human Saos2 cells at 20 uM after 48 hrs by Hoechst 33258/propidium iodide staining based […] microscopic analysis; format: functional; in short: as §3
# [28] = tested on: Bacillus thuringiensis; test: Antimicrobial activity against Bacillus thuringiensis for 24 hrs by microdillution method; format: functional; in short: as §2
# [29] = tested on: HT-29; test: Induction of apoptosis in human HT-29 cells at 20 uM after 48 hrs by Hoechst 33258/propidium iodide staining based phase contrast microscopic analysis; format: functional; in short: as §3
# [30] = tested on: Bacillus cereus; test: Antimicrobial activity against Bacillus cereus ATCC 11778 for 24 hrs by microdillution method; format: functional; in short: as §2
# [31] = tested on: HL-60; test: Induction of necrosis in human HL60 cells at 20 uM after 48 hrs by Hoechst 33258/propidium iodide staining based phase contrast microscopic analysis; format: functional; in short: as §3
# [32] = tested on: Bacillus cereus; test: Antimicrobial activity against Bacillus cereus ATCC 11778 assessed as zone of inhibition at 30 uL for 24 hrs at 30 degC by disk diffusion test; format: functional; in short: as §1
# [33] = tested on: Escherichia coli; test: Antimicrobial activity against Escherichia coli ATCC 25922 assessed as zone of inhibition at 30 uL for 24 hrs at 37 degC by disk diffusion test; format: functional, organism-based; in short: as §4
# [34] = tested on: Klebsiella pneumoniae; test: Antimicrobial activity against Klebsiella pneumoniae ATCC 13882 assessed as zone of inhibition at 30 uL for 24 hrs at 37 degC by disk diffusion test; format: functional, organism-based; in short: as §4
# [35] = Antiproliferative activity against human Saos2 cells after 24 and 72 hrs by MTT assay; format: functional, cell-based; conditions: SAOS-2; in short: as §5
# [36] = tested on: Bacillus thuringiensis; test: Antimicrobial activity against Bacillus thuringiensis assessed as zone of inhibition at 30 uL for 24 hrs at 30 degC by disk diffusion test; format: functional; in short: as §1
# [37] = tested on: Micrococcus luteus; test: Antimicrobial activity against Micrococcus luteus ATCC 9341 assessed as zone of inhibition at 30 uL for 24 hrs at 30 degC by disk diffusion test; format: functional, organism-based; in short: as §1
# [38] = tested on: HL-60; test: Antiproliferative activity against human HL60 cells after 24 and 72 hrs by MTT assay; format: functional, cell-based; in short: as §5
Structure (SMILES),diameter of the inhibition zone (DIZ) [1],MIC [2],Activity [3],diameter of the inhibition zone (DIZ) [4],Activity [5],IC50 [6],IC50 [7],diameter of the inhibition zone (DIZ) [8],diameter of the inhibition zone (DIZ) [9],diameter of the inhibition zone (DIZ) [10],Activity [11],IC50 [12],Activity [13],diameter of the inhibition zone (DIZ) [14],diameter of the inhibition zone (DIZ) [15],diameter of the inhibition zone (DIZ) [16],Activity [17],Activity [18],Activity [19],IC50 [20],also measured
CC(=O)O[C@H]1CC[C@]2(C)[C@H]3CC=C4[C@@H]5CC(C)(C)CC[C@]5(C(=O)OCc5ccccc5)CC[C@@]4(C)[C@]3(C)CC[C@H]2[C@]1(C)/C=N/O,inactive,inactive,5%,inactive,10%,40.3 µM,9.9 µM,inactive,inactive,inactive,50%,20.3 µM,15%,inactive,inactive,inactive,33%,19%,14%,21.4 µM,Activity [21]: 24%; diameter of the inhibition zone (DIZ) [22]: inactive; diameter of the inhibition zone (DIZ) [23]: inactive; Activity [24]: 48%; diameter of the inhibition zone (DIZ) [25]: inactive; diameter of the inhibition zone (DIZ) [26]: inactive; Activity [27]: 44%; MIC [28]: inactive; Activity [29]: 24%; MIC [30]: inactive; Activity [31]: 50%; diameter of the inhibition zone (DIZ) [32]: inactive; diameter of the inhibition zone (DIZ) [33]: inactive; diameter of the inhibition zone (DIZ) [34]: inactive; IC50 [35]: 11.7 µM; diameter of the inhibition zone (DIZ) [36]: inactive; diameter of the inhibition zone (DIZ) [37]: inactive; IC50 [38]: 8.68 µM
CC1(C)CC[C@]2(C(=O)OCc3ccccc3)CC[C@]3(C)C(=CC[C@@H]4[C@@]5(C)CC[C@H](O)[C@@](C)(C=O)[C@@H]5CC[C@]43C)[C@@H]2C1,inactive,inactive,6%,inactive,4%,74.2 µM,5.15 µM,inactive,inactive,inactive,45%,11.1 µM,4%,inactive,inactive,inactive,15%,1%,22%,8.51 µM,Activity [21]: 9%; diameter of the inhibition zone (DIZ) [22]: inactive; diameter of the inhibition zone (DIZ) [23]: inactive; Activity [24]: 57%; diameter of the inhibition zone (DIZ) [25]: inactive; diameter of the inhibition zone (DIZ) [26]: inactive; Activity [27]: 30%; MIC [28]: inactive; Activity [29]: 1%; MIC [30]: inactive; Activity [31]: 48%; diameter of the inhibition zone (DIZ) [32]: inactive; diameter of the inhibition zone (DIZ) [33]: inactive; diameter of the inhibition zone (DIZ) [34]: inactive; IC50 [35]: 12.7 µM; diameter of the inhibition zone (DIZ) [36]: inactive; diameter of the inhibition zone (DIZ) [37]: inactive; IC50 [38]: 8.14 µM
